According to ChEMBL document CHEMBL1122545, “N2-(4-Substituted-2,6-dichlorophenyl)-N1,N1-dimethylformamidines as antihypertensive and diuretic agents” (J Med Chem, 1984):
“And” between values parts separate entries of the source, which are not always exact repeats. Equal entries are not always repeated.

What was measured:
Rattus norvegicus [1] = test: Antihypertensive activity in SH rats, and mean arterial blood pressure was reported at a dose of 25 mg/Kg; format: functional, Artery
How it was run: (§1)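 Male SH rats (Okamoto strain), 16 weeks old, dosed orally by gavage with compound dispersed in 3% starch in normal saline at 2 mL/kg. Oral normal saline load, then individual metabolism cages; 0-5 h urine collected, Na+ and K+ measured by flame photometry. Rats redosed at 24 h without the saline load. MABP and HR taken by femoral arterial puncture under local anesthetic 4 h after the second dose.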

[2] = Diuretic activity was determined expressed as Na+(sodium) excreted in milli equivalents was reported for a duration of 5 hours after administration of a dose of 25 mg/Kg; format: ADME, Urine; conditions: in vivo; how it was run: as §1
Rattus norvegicus [3] = test: Antihypertensive activity determined as heart rate in SH rats, was reported at a dose of 25 mg/Kg; format: functional; how it was run: as §1
Rattus norvegicus [4] = test: Diuretic activity was determined in SH rats expressed as K(+) (potassium) excreted in milli equivalents was reported for a duration of 5 hours after administration of a dose of 25 mg/Kg; format: ADME, organism-based, Urine; conditions: in vivo; how it was run: as §1
[5] = Diuretic activity was determined expressed as volume of urine excreted in mL was reported at a dose of 25 mg/Kg; format: ADME; conditions: in vivo; how it was run: as §1
Rattus norvegicus [6] = test: Antihypertensive activity determined as heart rate in SH rats, was reported at a dose of 10 mg/Kg; format: functional; how it was run: as §1
[7] = Diuretic activity was determined expressed as Na+(sodium) excreted in milli equivalents was reported for a duration of 5 hours after administration of a dose of 10 mg/Kg; format: ADME, Urine; conditions: in vivo; how it was run: as §1
Rattus norvegicus [8] = test: Diuretic activity was determined in SH rats expressed as K(+) (potassium) excreted in milli equivalents was reported for a duration of 5 hours after administration of a dose of 10 mg/Kg.; format: ADME, organism-based, Urine; conditions: in vivo; how it was run: as §1
Rattus norvegicus [9] = test: Antihypertensive activity in SH rats, and mean arterial blood pressure was reported at a dose of 10 mg/Kg; format: functional, Artery; how it was run: as §1
Rattus norvegicus [10] = test: Diuretic activity was determined in SH rats expressed as K(+) (potassium) excreted in milli equivalents was reported for a duration of 5 hours after administration of a dose of 25 mg/Kg.; format: ADME, organism-based, Urine; conditions: in vivo; how it was run: as §1
[11] = Diuretic activity was determined expressed as volume of urine excreted in mL was reported at a dose of 10 mg/Kg; format: ADME; conditions: in vivo; how it was run: as §1
Canis familiaris [12] = test: Antihypertensive activity in renal hypertensive dogs and maximal fall in mean arterial blood pressure (MABP) was reported at a time duration of 5 hour after peroral administration of 0.3 mg/Kg; format: functional, Canis lupus familiaris, Artery
How it was run: (§2)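 Chronic-phase two kidney-one clip Goldblatt renal hypertensive dogs from a standing colony, habituated to the procedure. Mean arterial pressure and heart rate taken by direct arterial puncture before dosing and again 1, 3 and 5 h after oral dosing; maximal fall recorded over the 6-h postdosing interval.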

Canis familiaris [13] = test: Antihypertensive activity in renal hypertensive dogs and fall in heart rate(HR) was reported at a time duration of 5 hour after peroral administration of 0.2 mg/Kg.; format: functional, Canis lupus familiaris
How it was run: (§3)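 Chronic phase two kidney-one clip Goldblatt renal hypertensive dogs from a standing colony, habituated to the procedure, dosed orally. Arterial blood pressure and heart rate taken by arterial puncture before dosing and repeated at 1, 3 and 5 h after dosing over a 6-h postdosing interval. Maximal falls in MABP and HR recorded.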

Rattus norvegicus [14] = test: Antihypertensive activity in SH rats, and mean arterial blood pressure was reported at a dose of 100 mg/Kg; format: functional, Artery; how it was run: as §1
Canis familiaris [15] = test: Antihypertensive activity in renal hypertensive dogs and fall in heart rate(HR) was reported at a time duration of 3 hour after peroral administration of 0.1 mg/kg; format: functional, Canis lupus familiaris; conditions: route oral; how it was run: as §3
Canis familiaris [16] = test: Antihypertensive activity in renal hypertensive dogs and maximal fall in mean arterial blood pressure (MABP) was reported at a time duration of 3 hour after peroral administration of 0.1 mg/Kg; format: functional, Canis lupus familiaris, Artery; how it was run: as §3
Rattus norvegicus [17] = test: […] activity expressed as K(+) (potassium) excreted in milli equivalents was reported for a duration of 5 hours after administration of a dose of 100 mg/Kg.; format: ADME, organism-based, Urine; conditions: in vivo; how it was run: as §1
Canis familiaris [18] = test: Antihypertensive activity in renal hypertensive dogs and fall in heart rate(HR) was reported at a time duration of 3 hour after peroral administration of 1.0 mg/Kg.; format: functional, Canis lupus familiaris; how it was run: as §3
Canis familiaris [19] = test: Antihypertensive activity in renal hypertensive dogs and fall in heart rate(HR) was reported at a time duration of 0 hour after peroral administration of 0.2 mg/Kg.; format: functional, Canis lupus familiaris; how it was run: as §3
Canis familiaris [20] = test: Antihypertensive activity in renal hypertensive dogs and fall in heart rate(HR) was reported at a time duration of 0 hour after peroral administration of 1.0 mg/Kg.; format: functional, Canis lupus familiaris; how it was run: as §3
Canis familiaris [21] = test: Antihypertensive activity in renal hypertensive dogs and fall in heart rate(HR) was reported at a time duration of 1 hour after peroral administration of 0.3 mg/Kg.; format: functional, Canis lupus familiaris; how it was run: as §3
Canis familiaris [22] = test: Antihypertensive activity in renal hypertensive dogs and fall in heart rate(HR) was reported at a time duration of 0 hour after peroral administration of 0.3 mg/kg.; format: functional, Canis lupus familiaris; conditions: route oral; how it was run: as §3
Canis familiaris [23] = test: Antihypertensive activity in renal hypertensive dogs and maximal fall in mean arterial blood pressure (MABP) was reported at a time duration of 1 hour after peroral administration of 0.3 mg/Kg.; format: functional, Canis lupus familiaris, Artery; how it was run: as §3
Rattus norvegicus [24] = test: Antihypertensive activity determined as heart rate in SH rats, was reported at a dose of 100 mg/Kg; format: functional; how it was run: as §1
Canis familiaris [25] = test: Antihypertensive activity in renal hypertensive dogs and maximal fall in mean arterial blood pressure (MABP) was reported at a time duration of 5 hour after peroral administration of 0.2 mg/Kg.; format: functional, Canis lupus familiaris, Artery; how it was run: as §3
Canis familiaris [26] = test: Antihypertensive activity in renal hypertensive dogs and maximal fall in mean arterial blood pressure (MABP) was reported at a time duration of 5 hour after peroral administration of 1.0 mg/Kg.; format: functional, Canis lupus familiaris, Artery; how it was run: as §2
Canis familiaris [27] = test: Antihypertensive activity in renal hypertensive dogs and fall in heart rate(HR) was reported at a time duration of 1 hour after peroral administration of 1.0 mg/Kg.; format: functional, Canis lupus familiaris; how it was run: as §3
Canis familiaris [28] = test: Antihypertensive activity in renal hypertensive dogs and maximal fall in mean arterial blood pressure (MABP) was reported at a time duration of 3 hour after peroral administration of 0.3 mg/Kg.; format: functional, Canis lupus familiaris, Artery; how it was run: as §3
Canis familiaris [29] = test: Antihypertensive activity in renal hypertensive dogs and fall in heart rate(HR) was reported at a time duration of 1 hour after peroral administration of 0.1 mg/kg.; format: functional, Canis lupus familiaris; conditions: route oral; how it was run: as §3
Canis familiaris [30] = test: Antihypertensive activity in renal hypertensive dogs and fall in heart rate(HR) was reported at a time duration of 1 hour after peroral administration of 0.2 mg/kg.; format: functional, Canis lupus familiaris; conditions: route oral; how it was run: as §3
Canis familiaris [31] = test: Antihypertensive activity in renal hypertensive dogs and fall in heart rate(HR) was reported at a time duration of 5 hour after peroral administration of 1.0 mg/Kg.; format: functional, Canis lupus familiaris; how it was run: as §3
Rattus norvegicus [32] = test: […] activity expressed as Na+(sodium) excreted in milli equivalents was reported for a duration of 5 hours after administration of a dose of 100 mg/Kg; format: ADME, organism-based, Urine; conditions: in vivo; how it was run: as §1
Canis familiaris [33] = test: Antihypertensive activity in renal hypertensive dogs and fall in heart rate(HR) was reported at a time duration of 3 hour after peroral administration of 0.3 mg/Kg.; format: functional, Canis lupus familiaris; how it was run: as §3
Canis familiaris [34] = test: Antihypertensive activity in renal hypertensive dogs and maximal fall in mean arterial blood pressure (MABP) was reported at a time duration of 1 hour after peroral administration of 0.2 mg/Kg.; format: functional, Canis lupus familiaris, Artery; how it was run: as §3
Canis familiaris [35] = test: Antihypertensive activity in renal hypertensive dogs and fall in heart rate(HR) was reported at a time duration of 0 hour after peroral administration of 0.1 mg/Kg.; format: functional, Canis lupus familiaris; how it was run: as §3
Canis familiaris [36] = test: Antihypertensive activity in renal hypertensive dogs and maximal fall in mean arterial blood pressure (MABP) was reported at a time duration of 3 hour after peroral administration of 1.0 mg/Kg.
Canis familiaris [37] = test: Antihypertensive activity in renal hypertensive dogs and fall in heart rate(HR) was reported at a time duration of 5 hour after peroral administration of 0.3 mg/Kg.; format: functional, Canis lupus familiaris; how it was run: as §3
Canis familiaris [38] = test: Antihypertensive activity in renal hypertensive dogs and maximal fall in mean arterial blood pressure (MABP) was reported at a time duration of 1 hour after peroral administration of 0.1 mg/Kg.; format: functional, Canis lupus familiaris, Artery; how it was run: as §3
Canis familiaris [39] = test: Antihypertensive activity in renal hypertensive dogs and maximal fall in mean arterial blood pressure (MABP) was reported at a time duration of 1 hour after peroral administration of 1.0 mg/Kg.; format: functional, Canis lupus familiaris, Artery; how it was run: as §3
Canis familiaris [40] = test: Antihypertensive activity in renal hypertensive dogs and maximal fall in mean arterial blood pressure (MABP) was reported at a time duration of 3 hour after peroral administration of 0.2 mg/Kg.; format: functional, Canis lupus familiaris, Artery; how it was run: as §3
Canis familiaris [41] = test: Antihypertensive activity in renal hypertensive dogs and maximal fall in mean arterial blood pressure (MABP) was reported at a time duration of 0 hour after peroral administration of 0.2 mg/Kg.; format: functional, Canis lupus familiaris, Artery; how it was run: as §3
Canis familiaris [42] = test: Antihypertensive activity in renal hypertensive dogs and maximal fall in mean arterial blood pressure (MABP) was reported at a time duration of 0 hour after peroral administration of 1.0 mg/Kg.; format: functional, Canis lupus familiaris, Artery; how it was run: as §3
Canis familiaris [43] = test: Antihypertensive activity in renal hypertensive dogs and fall in heart rate(HR) was reported at a time duration of 3 hour after peroral administration of 0.2 mg/Kg.; format: functional, Canis lupus familiaris; how it was run: as §3
Rattus norvegicus [44] = test: Diuretic activity was determined expressed as volume of urine excreted in mL was reported at a dose of 100 mg/Kg; format: ADME, organism-based; conditions: in vivo; how it was run: as §1
Canis familiaris [45] = test: Antihypertensive activity in renal hypertensive dogs and maximal fall in mean arterial blood pressure (MABP) was reported at a time duration of 0 hour after peroral administration of 0.1 mg/Kg; format: functional, Canis lupus familiaris, Artery; how it was run: as §3
Canis familiaris [46] = test: Antihypertensive activity in renal hypertensive dogs and maximal fall in mean arterial blood pressure (MABP) was reported at a time duration of 0 hour after peroral administration of 0.3 mg/Kg.; format: functional, Canis lupus familiaris, Artery; how it was run: as §3
Canis familiaris [47] = test: Antihypertensive activity in renal hypertensive dogs and fall in heart rate(HR) was reported at a time duration of 5 hour after peroral administration of 0.1 mg/Kg; format: functional, Canis lupus familiaris; how it was run: as §3

Cc1cc(N(C)C)ccc1CNc1cc(Cl)c(/N=C/N(C)C)c(Cl)c1
MABP (Rattus norvegicus [1]): 138 mmHg
Diuretic activity [2]: 2.59 m equiv
HR (Rattus norvegicus [3]): 270 beats min-1
Diuretic activity (Rattus norvegicus [4]): 0.6 m equiv
Diuretic activity [5]: 25.5 mL

COc1cc(N(C)C)ccc1CNc1cc(Cl)c(/N=C/N(C)C)c(Cl)c1
MABP (Rattus norvegicus [1]): 114 mmHg
HR (Rattus norvegicus [6]): 450 beats min-1
Diuretic activity [2]: 2.16 m equiv
HR (Rattus norvegicus [3]): 270 beats min-1
Diuretic activity [7]: 1.29 m equiv
Diuretic activity (Rattus norvegicus [8]): 0.48 m equiv
MABP (Rattus norvegicus [9]): 132 mmHg
Diuretic activity [5]: 22.5 mL
Diuretic activity (Rattus norvegicus [10]): 0.75 m equiv
Diuretic activity [11]: 14.8 mL

CN(C)/C=N/c1c(Cl)cc(NCc2ccc(N(C)C)cc2Cl)cc1Cl
MABP (Canis familiaris [12]): 132 mmHg
HR (Canis familiaris [13]): 65 bpm
MABP (Rattus norvegicus [14]): 116 mmHg
HR (Canis familiaris [15]): 96 bpm
MABP (Canis familiaris [16]): 135 mmHg and 144 mmHg
Diuretic activity (Rattus norvegicus [17]): 0.47 m equiv
HR (Canis familiaris [18]): 47 bpm
HR (Canis familiaris [19]): 79 bpm
HR (Canis familiaris [20]): 110 bpm
HR (Canis familiaris [21]): 60 bpm
HR (Canis familiaris [22]): 94 bpm
MABP (Canis familiaris [23]): 111 mmHg
HR (Rattus norvegicus [24]): 310 beats min-1
MABP (Canis familiaris [25]): 147 mmHg
MABP (Canis familiaris [26]): 128 mmHg
HR (Canis familiaris [27]): 60 bpm
MABP (Canis familiaris [28]): 128 mmHg
HR (Canis familiaris [29]): 100 bpm
HR (Canis familiaris [30]): 56 bpm
HR (Canis familiaris [31]): 66 bpm
Diuretic activity (Rattus norvegicus [32]): 1.89 m equiv
HR (Canis familiaris [33]): 63 bpm
MABP (Canis familiaris [34]): 123 mmHg
HR (Canis familiaris [35]): 120 bpm
MABP (Canis familiaris [36]): 114 mmHg
HR (Canis familiaris [37]): 60 bpm
MABP (Canis familiaris [38]): 126 mmHg
MABP (Canis familiaris [39]): 108 mmHg
MABP (Canis familiaris [40]): 129 mmHg
MABP (Canis familiaris [41]): 152 mmHg
MABP (Canis familiaris [42]): 140 mmHg
HR (Canis familiaris [43]): 58 bpm
Diuretic activity (Rattus norvegicus [44]): 22.3 mL
MABP (Canis familiaris [45]): 146 mmHg
MABP (Canis familiaris [46]): 148 mmHg
HR (Canis familiaris [47]): 113 bpm
